Experimental data from ChEMBL document CHEMBL1136744, “Synthesis and activity of substituted 2-phenylquinolin-4-amines, antagonists of immunostimulatory CpG-oligodeoxynucleotides” (J Med Chem, 2003).

test: Ability to reverse action of CpG-ODN on WEHI 231 murine B-cell lymphoma cells; type: functional, cell-based, Mus musculus
Procedure, shortened: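 WEHI 231 murine B-lymphoma cells at 2 × 10⁵ per mL; anti-surface IgM (10 μg/mL) kills them, and CpG-ODN 1760 (6 µg/mL) reverses this. Compounds were added in triplicate at 3-fold dilutions, with or without anti-IgM. Cells were incubated 16 h at 37 °C, then pulsed with 0.5 μCi ³H-thymidine for 4 h. The concentration halving the CpG-ODN effect was read graphically from log dose-response plots. Quinacrine served as internal control.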

SMILES	Log 1/EC50
Cc1ccc(-c2cc(NCCN(C)C)c3ccccc3n2)cc1	7.91
CN1CCN(Cc2cc(Nc3cc(-c4ccc(F)cc4)nc4ccccc34)cc(CN3CCN(C)CC3)c2O)CC1	8.76
Cc1ccc(-c2cc(NCCCN3CCN(C)CC3)c3ccccc3n2)cc1	7.86
Cc1ccc(-c2cc(OCCN(C)C)c3ccccc3n2)cc1	5.88
CN1CCN(Cc2cccc(-c3cc(NCCCn4ccnc4)c4ccccc4n3)c2)CC1	6.92
Cc1ccc(-c2cc(NCCCN(C)C)c3ccccc3n2)cc1	7.94
CCN1CCCC1CNc1cc(-c2ccc(F)cc2)nc2ccccc12 (stereo unspecified)	7.77
Cc1ccc(-c2cc(NCCCCCO)c3ccccc3n2)cc1	5.74
CN1CCN(CCCNc2cc(-c3ccc(CN4CCN(C)CC4)cc3)nc3ccccc23)CC1	8.17
CN(C)CCCCNc1cc(-c2ccc(F)cc2)nc2ccccc12	7.76
Cc1ccc(-c2cc(NCCCn3ccnc3)c3ccccc3n2)cc1	6.98
CN(C)CCCNc1cc(-c2ccc(CN3CCN(C)CC3)cc2)nc2ccccc12	8.04
Cc1cccc(-c2cc(NCCCN3CCN(C)CC3)c3ccccc3n2)c1	7.56
CN(C)CCCCNc1cc(-c2ccc(N3CCN(C)CC3)cc2)nc2ccccc12	8.91
CN1CCN(Cc2cc(Nc3cc(-c4ccc(N5CCN(C)CC5)cc4)nc4ccccc34)cc(CN3CCN(C)CC3)c2O)CC1	8.85
CN1CCN(c2ccc(-c3cc(NCCCCN4CCCC4)c4ccccc4n3)cc2)CC1	8.26
CN(C)CCNc1cc(-c2ccc(N3CCN(C)CC3)cc2)nc2ccccc12	9.12
Cc1ccc(-c2cc(Nc3cc(CN4CCN(C)CC4)c(O)c(CN4CCN(C)CC4)c3)c3ccccc3n2)cc1	8.84
Cc1ccc(-c2cc(Nc3ccc(O)c(CN4CCN(C)CC4)c3)c3ccccc3n2)cc1	7.88
Cc1ccc(-c2cc(NCCCN3CCOCC3)c3ccccc3n2)cc1	7.57
CN(C)CCCNc1cc(-c2ccc(N3CCN(C)CC3)cc2)nc2ccccc12	9
CN(C)CCNc1cc(-c2ccc(N3CCCCC3)cc2)nc2ccccc12	8.27
CCN1CCCC1CNc1cc(-c2cccc(C)c2)nc2ccccc12 (stereo unspecified)	7.66
Fc1ccc(-c2cc(NCCN3CCCC3)c3ccccc3n2)cc1	7.62
NCCCCCNc1cc(-c2ccc(F)cc2)nc2ccccc12	7.81
CCN1CCCC1CNc1cc(-c2ccc(C)cc2)nc2ccccc12 (stereo unspecified)	7.66

SMILES	Log 1/EC50
CN1CCCC1CCNc1cc(-c2ccc(F)cc2)nc2ccccc12 (stereo unspecified)	7.88
CN(C)CCCNc1cc(-c2ccc(F)cc2)nc2ccccc12	7.86
Fc1ccc(-c2cc(NCCCN3CCOCC3)c3ccccc3n2)cc1	7.17
Cc1cccc(-c2cc(NCCCN(C)C)c3ccccc3n2)c1	7.88
Cc1cccc(-c2cc(NCCCn3ccnc3)c3ccccc3n2)c1	6.71
CN(C)CCCCCNc1cc(-c2ccc(N3CCN(C)CC3)cc2)nc2ccccc12	8.84
Cc1cccc(-c2cc(NCCC3CCCN3C)c3ccccc3n2)c1 (stereo unspecified)	7.85
CN1CCN(Cc2cccc(-c3cc(NCCC4CCCN4C)c4ccccc4n3)c2)CC1 (stereo unspecified)	8.11
CN1CCN(CCNc2cc(-c3ccc(N4CCN(C)CC4)cc3)nc3ccccc23)CC1	8.82
CN1CCN(c2ccc(-c3cc(NCCC4CCCN4C)c4ccccc4n3)cc2)CC1 (stereo unspecified)	8.7
CN1CCN(c2ccc(-c3cc(NCCN4CCCC4)c4ccccc4n3)cc2)CC1	8.62
CN(C)CCCNc1cc(-c2ccc(N3CCCCC3)cc2)nc2ccccc12	7.8
Cc1cccc(-c2cc(NCCCN3CCOCC3)c3ccccc3n2)c1	7.3
Fc1ccc(-c2cc(NCCCCN3CCCC3)c3ccccc3n2)cc1	7.68
CN(C)CCNc1cc(-c2ccc(CN3CCN(C)CC3)cc2)nc2ccccc12	8.15
CCN(CC)CCNc1cc(-c2cccc(C)c2)nc2ccccc12	7.65
CN1CCN(c2ccc(-c3cc(NCCCN4CCOCC4)c4ccccc4n3)cc2)CC1	8.66
CN1CCN(CCNc2cc(-c3ccc(F)cc3)nc3ccccc23)CC1	7.73
CN(C)CCCCNc1cc(-c2ccc(N3CCCCC3)cc2)nc2ccccc12	7.33
CN1CCN(Cc2ccc(-c3cc(NCCN4CCCC4)c4ccccc4n3)cc2)CC1	8.49
OCCCCCNc1cc(-c2ccc(F)cc2)nc2ccccc12	5.16
Cc1cccc(-c2cc(OCCN(C)C)c3ccccc3n2)c1	5.51
Cc1cccc(-c2cc(NCCN(C)C)c3ccccc3n2)c1	7.74
CN1CCN(Cc2cc(Nc3cc(-c4ccc(F)cc4)nc4ccccc34)ccc2O)CC1	7.67
CCN(CC)CCNc1cc(-c2ccc(C)cc2)nc2ccccc12	7.73
